Measured values as given in ChEMBL document CHEMBL1144782, “Isoindolo[2,1-a]quinoxaline derivatives, novel potent antitumor agents with dual inhibition of tubulin polymerization and topoisomerase I” (2008).

Tests used:
Format in all cases: functional
RXF 393 = experiment: Antitumor activity against human RXF393 cells
How it was run: (§1)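 Run by the NCI in its in vitro disease-oriented screen of about 60 human tumour cell lines. For each line it reports pGI50 (50% net growth inhibition), pTGI (total growth inhibition) and pLC50 (50% net cell death), each as –log molar concentration. Where an effect was not reached within the tested range, the highest tested concentration was used.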

CAKI-1 = experiment: Antitumor activity against human CAKI1 cells; how it was run: as §1
NCI-H23 = experiment: Antitumor activity against human NCI-H23 cells; how it was run: as §1
SR = experiment: Antitumor activity against human SR cells
How it was run: (§2)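 NCI 60-cell-line screen. Parameters were GI50 (50% net growth inhibition), TGI and LC50, each reported as –log molar concentration. Where an effect was not reached within the tested range, the highest tested concentration was used in the calculation.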

ACHN = experiment: Antitumor activity against human ACHN cells; how it was run: as §1
HCT-116 = experiment: Antitumor activity against human HCT116 cells; how it was run: as §1
A498 = experiment: Antitumor activity against human A498 cells; how it was run: as §1
SF-268 [1] = experiment: Antitumor activity against human SF268 cells; how it was run: as §1
OVCAR-4 = experiment: Antitumor activity against human OVCAR4 cells; how it was run: as §1
[2] = Antitumor activity against human […] cells; how it was run: as §1
UACC-257 = experiment: Antitumor activity against human UACC257 cells; how it was run: as §2
A549 = experiment: Antitumor activity against human A549 cells; how it was run: as §1
SK-MEL-28 = experiment: Antitumor activity against human SKMEL28 cells; how it was run: as §1
RPMI-8226 = experiment: Antitumor activity against human RPMI8226 cells; how it was run: as §1
CCRF-CEM [3] = experiment: Growth inhibition of human vinblastine-resistant CEM cells after 72 hrs by MTT assay
How it was run: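 Growth inhibition by MTT after 72 h incubation. Resistant sublines: LoVoDoxo and MCF-7 MDR were kept in 0.1 µg/mL doxorubicin; CEMVbl-100 was selected against vinblastine. GI50 given as mean ± SEM of three independent experiments. Resistance index is resistant-line GI50 over parental GI50.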

T47D = experiment: Antitumor activity against human T47D cells; how it was run: as §2
SK-MEL-5 = experiment: Antitumor activity against human SKMEL5 cells; how it was run: as §1
IGROV-1 = experiment: Antitumor activity against human IGROV1 cells; how it was run: as §1
SF-539 = experiment: Antitumor activity against human SF539 cells; how it was run: as §1
Hs-578T = experiment: Antitumor activity against human HS578T cells; how it was run: as §1
SK-OV-3 = experiment: Antitumor activity against human SKOV3 cells; how it was run: as §1
KM12 = experiment: Antitumor activity against human KM12 cells; how it was run: as §1
CCRF-CEM [4] = experiment: Resistance index, Ratio of GI50 for human vinblastine-resistant CEM cells to GI50 for human CEM cells
OVCAR-8 = experiment: Antitumor activity against human OVCAR8 cells; how it was run: as §1
U-251 = experiment: Antitumor activity against human U251 cells; how it was run: as §2
HOP-62 = experiment: Antitumor activity against human HOP62 cells; how it was run: as §1
SF-295 = experiment: Antitumor activity against human SF295 cells; how it was run: as §1
HOP-92 = experiment: Antitumor activity against human HOP92 cells; how it was run: as §1
M14 = experiment: Antitumor activity against human M14 cells; how it was run: as §1
HCC 2998 = experiment: Antitumor activity against human HCC2998 cells; how it was run: as §1
SF-268 [5] = experiment: Cell viability against human SF268 cells at 10 uM
MDA-MB-435 = experiment: Antitumor activity against human MDA-MB-435 cells; how it was run: as §1
SNB-19 = experiment: Antitumor activity against human SNB19 cells; how it was run: as §1
NCI-H460 = experiment: Cell viability against human NCI-H460 cells at 10 uM
MCF7 = experiment: Antitumor activity against human MCF7 cells; how it was run: as §1
UACC-62 = experiment: Antitumor activity against human UACC62 cells; how it was run: as §2
NCI-H522 = experiment: Antitumor activity against human NCI-H522 cells; how it was run: as §1
OVCAR-5 = experiment: Antitumor activity against human OVCAR5 cells; how it was run: as §1
MOLT-4 = experiment: Antitumor activity against human MOLT4 cells; how it was run: as §1
LOX IMVI = experiment: Antitumor activity against human LOXIMVI cells; how it was run: as §1
[6] = read-out: Log LC50 (the source's name) (converted)

`Cc1cc2[nH]c(=O)c3c4ccccc4cn3c2cc1C` showed a GI50 (RXF 393) of 12 µM, a CC50 (RXF 393; [6]) of 63.1 µM and a TGI (RXF 393; read-out: pTGI (converted)) of 27.5 µM. The GI50 (CAKI-1) was 5.37 µM, the LC50 (CAKI-1) was 49 µM and the TGI (CAKI-1; read-out: pTGI (converted)) was 17.8 µM. It also gave a GI50 (NCI-H23) of 14.8 µM, an LC50 (50% net cell kill) (NCI-H23) of 69.2 µM and a TGI (NCI-H23; read-out: pTGI (converted)) of 32.4 µM. It also gave a GI50 (SR) of 2.57 µM, an LC50 (SR) of 49 µM and a TGI (SR; read-out: pTGI (converted)) of 5.75 µM. For the same compound, the GI50 (ACHN) was 10.2 µM, the LC50 (50% net cell kill) (ACHN) was 53.7 µM and the TGI (ACHN; read-out: pTGI (converted)) was 23.4 µM. The GI50 (HCT-116) was 1.58 µM, the LC50 (HCT-116) was 6.17 µM and the TGI (HCT-116; read-out: pTGI (converted)) was 3.09 µM. For the same compound, the GI50 (A498) was 21.4 µM, the CC50 (A498; [6]) was 72.4 µM and the TGI (A498; read-out: pTGI (converted)) was 39.8 µM. It also gave a GI50 (SF-268 [1]) of 15.5 µM, a CC50 (SF-268 [1]; [6]) of 69.2 µM and a TGI (SF-268 [1]; read-out: pTGI (converted)) of 32.4 µM. The GI50 (OVCAR-4) was 13.5 µM, the LC50 (50% net cell kill) (OVCAR-4) was 56.2 µM and the TGI (OVCAR-4; read-out: pTGI (converted)) was 27.5 µM. It also gave a GI50 [2] of 8.32 µM, an LC50 [2] of 60.3 µM and a TGI ([2]; read-out: pTGI (converted)) of 23.4 µM. The GI50 (UACC-257) was 20.4 µM, the LC50 (UACC-257) was 63.1 µM and the TGI (UACC-257; read-out: pTGI (converted)) was 35.5 µM. For the same compound, the GI50 (A549) was 14.8 µM, the CC50 (A549; [6]) was 95.5 µM and the TGI (A549; read-out: pTGI (converted)) was 38 µM. The GI50 (SK-MEL-28) was 14.8 µM, the CC50 (SK-MEL-28; [6]) was 83.2 µM and the TGI (SK-MEL-28; read-out: pTGI (converted)) was 35.5 µM. The GI50 (RPMI-8226) was 6.76 µM, the CC50 (RPMI-8226; [6]) was greater than 100 µM and the TGI (RPMI-8226; read-out: pTGI (converted)) was 29.5 µM. For the same compound, the GI50 (CCRF-CEM [3]) was 15.1 µM, the GI50 (T47D) was 15.5 µM and the LC50 (T47D) was greater than 100 µM. For the same compound, the TGI (T47D; read-out: pTGI (converted)) was 50.1 µM, the GI50 (SK-MEL-5) was 13.5 µM and the LC50 (SK-MEL-5) was 64.6 µM. For the same compound, the TGI (SK-MEL-5; read-out: pTGI (converted)) was 29.5 µM, the GI50 (IGROV-1) was 12.3 µM and the CC50 (IGROV-1; [6]) was 57.5 µM. The TGI (IGROV-1; read-out: pTGI (converted)) was 26.9 µM, the GI50 (SF-539) was 11.2 µM and the LC50 (50% net cell kill) (SF-539) was 64.6 µM. The TGI (SF-539; read-out: pTGI (converted)) was 26.9 µM, the GI50 (Hs-578T) was 25.1 µM and the CC50 (Hs-578T; [6]) was greater than 100 µM. The TGI (Hs-578T; read-out: pTGI (converted)) was 60.3 µM, the GI50 (SK-OV-3) was 18.2 µM and the LC50 (50% net cell kill) (SK-OV-3) was 64.6 µM. The TGI (SK-OV-3; read-out: pTGI (converted)) was 34.7 µM, the GI50 (KM12) was 7.08 µM and the LC50 (50% net cell death) (KM12) was 52.5 µM. The TGI (KM12; read-out: pTGI (converted)) was 21.4 µM, the RatioGI50 (CCRF-CEM [4]) was 0.97 and the GI50 (OVCAR-8) was 7.08 µM. The LC50 (50% net cell death) (OVCAR-8) was 81.3 µM, the TGI (OVCAR-8; read-out: pTGI (converted)) was 25.7 µM and the GI50 (U-251) was 4.07 µM. For the same compound, the CC50 (U-251; [6]) was 47.9 µM, the TGI (U-251; read-out: pTGI (converted)) was 14.1 µM and the GI50 (HOP-62) was 2.69 µM. The LC50 (50% net cell death) (HOP-62) was 28.8 µM, the TGI (HOP-62; read-out: pTGI (converted)) was 8.13 µM and the GI50 (SF-295) was 12.3 µM. The CC50 (SF-295; [6]) was 66.1 µM, the TGI (SF-295; read-out: pTGI (converted)) was 28.2 µM and the GI50 (HOP-92) was 15.5 µM. It also gave an LC50 (HOP-92) of 58.9 µM, a TGI (HOP-92; read-out: pTGI (converted)) of 30.2 µM and a GI50 (M14) of 13.5 µM. It also gave a CC50 (M14; [6]) of 52.5 µM, a TGI (M14; read-out: pTGI (converted)) of 26.9 µM and a GI50 (HCC 2998) of 4.07 µM. For the same compound, the LC50 (HCC 2998) was 50.1 µM, the TGI (HCC 2998; read-out: pTGI (converted)) was 16.6 µM and the Activity (SF-268 [5]) was 0%. For the same compound, the GI50 (MDA-MB-435) was 6.03 µM, the LC50 (50% net cell death) (MDA-MB-435) was 50.1 µM and the TGI (MDA-MB-435; read-out: pTGI (converted)) was 20 µM. For the same compound, the GI50 (SNB-19) was 16.2 µM, the CC50 (SNB-19; [6]) was 83.2 µM and the TGI (SNB-19; read-out: pTGI (converted)) was 36.3 µM. It also gave an Activity (NCI-H460) of 0%, a GI50 (MCF7) of 11.7 µM and an LC50 (50% net cell kill) (MCF7) greater than 100 µM. The TGI (MCF7; read-out: pTGI (converted)) was greater than 100 µM, the GI50 (UACC-62) was 16.6 µM and the LC50 (UACC-62) was 60.3 µM. The TGI (UACC-62; read-out: pTGI (converted)) was 31.6 µM, the GI50 (NCI-H522) was 14.5 µM and the CC50 (NCI-H522; [6]) was 66.1 µM. The TGI (NCI-H522; read-out: pTGI (converted)) was 30.9 µM, the GI50 (OVCAR-5) was 13.8 µM and the LC50 (50% net cell death) (OVCAR-5) was 55 µM. For the same compound, the TGI (OVCAR-5; read-out: pTGI (converted)) was 27.5 µM, the GI50 (MOLT-4) was 5.62 µM and the LC50 (MOLT-4) was 70.8 µM. It also gave a TGI (MOLT-4; read-out: pTGI (converted)) of 19.5 µM, a GI50 (LOX IMVI) of 2.04 µM and an LC50 (50% net cell kill) (LOX IMVI) of 7.94 µM. The TGI (LOX IMVI; read-out: pTGI (converted)) was 3.98 µM.
